Inhibition data for 9 molecules are collected here from ChEMBL document CHEMBL1123074, “Aromatase inhibitors. Synthesis and biological activity of androstenedione derivatives” (J Med Chem, 1985).

Series [1] has as its target T1, Aromatase (Homo sapiens, UniProt P11511).
T1 sequence (P11511 whole entry): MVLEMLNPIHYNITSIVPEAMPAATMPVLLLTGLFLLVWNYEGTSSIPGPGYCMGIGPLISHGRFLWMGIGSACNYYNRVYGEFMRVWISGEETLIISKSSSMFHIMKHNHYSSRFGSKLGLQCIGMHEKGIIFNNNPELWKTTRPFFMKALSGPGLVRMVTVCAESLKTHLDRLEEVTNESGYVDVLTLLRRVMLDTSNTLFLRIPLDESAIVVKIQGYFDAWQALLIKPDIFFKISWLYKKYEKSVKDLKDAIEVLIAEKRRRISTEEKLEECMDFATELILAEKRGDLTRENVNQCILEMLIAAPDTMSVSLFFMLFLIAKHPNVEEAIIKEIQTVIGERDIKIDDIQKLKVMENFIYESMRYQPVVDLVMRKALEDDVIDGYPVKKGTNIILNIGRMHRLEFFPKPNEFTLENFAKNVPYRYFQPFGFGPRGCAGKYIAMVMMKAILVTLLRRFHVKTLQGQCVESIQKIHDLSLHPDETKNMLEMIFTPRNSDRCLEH
The series can be described thus: Percent inhibition of human placental Cytochrome P450 19A1 at 1:1 inhibitor: androstenedione (0.7 uM) ratio. Put shortly:
(§1)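 Human term placental microsomes (0.3-0.9 mg protein) incubated with test compound at stated inhibitor:substrate ratio, [4-14C]androstenedione, 0.7 μM androstenedione and NADPH-generating system (NADP, glucose 6-phosphate, glucose-6-phosphate dehydrogenase) in 0.1 M phosphate buffer pH 7.4, 30 min, 37 °C under oxygen. Stopped with [6,7-3H2]estradiol/estrone recovery markers and carriers; estrogens extracted, TLC-purified, quantified versus control.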

Series [2] deals with T1, Aromatase. The series can be described thus: Percent inhibition of human placental Cytochrome P450 19A1 at 3:1 inhibitor: androstenedione (0.7 uM) ratio. The gist of the method: as §1
For series [3], the target named is T1, Aromatase. Kind of series: Percent inhibition of human placental Cytochrome P450 19A1 at 6:1 inhibitor: androstenedione (0.7 uM) ratio. Put shortly:
as §1

Take `CC(=O)OC1=C2CCC3C4CCC(=O)C4(C)CCC3C2(C)CCC1=O` (stereo unspecified): the Inhibition was 81% at Aromatase [1] and 90% at Aromatase [2].

Regarding `CC12CCC3C(C=CC4=C(O)C(=O)CCC43C)C1CCC2=O` (stereo unspecified), the Inhibition was determined as 8% on Aromatase [1] and 30% at Aromatase [2].

`CC12CCC3C(CCC4=C(OC(=O)CCC(=O)O)C(=O)CCC43C)C1CCC2=O` (stereo unspecified): the Inhibition on Aromatase [2] was 70%.

`CC12CCC3C(CCC4=C(Cl)C(=O)CCC43C)C1CCC2=O` (stereo unspecified): the Inhibition is 9% on Aromatase [2] and 43% at Aromatase [3].

For the molecule `CC12CCC3C(CC(=O)C4=CC(=O)CCC43C)C1CCC2=O` (stereo unspecified), the Inhibition on Aromatase [2] was determined as 78%.

`C[C@]12C=CC(=O)C=C1C=C[C@@H]1[C@@H]2CC[C@]2(C)C(=O)CC[C@@H]12`: the Inhibition stood at 69% on Aromatase [1] and 83% on Aromatase [2].

As for `CC12C=CC(=O)C(O)=C1CCC1C2CCC2(C)C(=O)CCC12` (stereo unspecified), the values for the Inhibition on Aromatase [1] and at Aromatase [2] were 66% and 84%, respectively.

With `COC1=C2CCC3C4CCC(=O)C4(C)CCC3C2(C)CCC1=O` (stereo unspecified), the Inhibition was 7% at Aromatase [2] and 28% on Aromatase [3].

As to `C[C@]12CCC(=O)C(O)=C1CC[C@@H]1[C@@H]2CC[C@]2(C)C(=O)CC[C@@H]12` [FORMESTANE], the Inhibition on Aromatase [1] worked out at 89%; on Aromatase [2] it was 91%.
